In experiment [1] the target is Glycogen synthase kinase-3 beta (Homo sapiens) (UniProt P49841). Put plainly: Residual activity of GSK3-beta at 1 uM by microplate scintillation counting.
The target in experiment [2] is Dual specificity protein kinase CLK1 (Homo sapiens) (UniProt P49759). In words: Residual activity of CLK1 at 0.1 uM by microplate scintillation counting.
Experiment [3] addresses Fibroblast growth factor receptor 3 (Homo sapiens) (UniProt P22607). In words: Residual activity of FGFR3 at 0.1 uM by microplate scintillation counting.
The target of experiment [4] is Interleukin-1 receptor-associated kinase 1 (Homo sapiens) (UniProt P51617). Put plainly: Residual activity of IRAKI at 1 uM by microplate scintillation counting.
Experiment [5] addresses Serine/threonine-protein kinase PAK 4 (Homo sapiens) (UniProt O96013). In words: Residual activity of PAK4 at 1 uM by microplate scintillation counting.
Experiment [6] deals with Receptor-interacting serine/threonine-protein kinase 2 (Homo sapiens) (UniProt O43353). Put plainly: Residual activity of RIPK2 at 1 uM by microplate scintillation counting.
Experiment [7] relates to Epidermal growth factor receptor (Homo sapiens), P00533 [T790M]. Put plainly: Residual activity of EGFR T790M mutant at 10 uM by microplate scintillation counting.
Experiment [8] addresses Interleukin-1 receptor-associated kinase 1 (Homo sapiens) (UniProt P51617). In words: Residual activity of IRAKI at 10 uM by microplate scintillation counting.
The target of experiment [9] is RAC-alpha serine/threonine-protein kinase (Homo sapiens) (UniProt P31749). In words: Residual activity of AKT1 at 1 uM by microplate scintillation counting.
Sequence of RAC-alpha serine/threonine-protein kinase (Homo sapiens) (P31749 whole entry): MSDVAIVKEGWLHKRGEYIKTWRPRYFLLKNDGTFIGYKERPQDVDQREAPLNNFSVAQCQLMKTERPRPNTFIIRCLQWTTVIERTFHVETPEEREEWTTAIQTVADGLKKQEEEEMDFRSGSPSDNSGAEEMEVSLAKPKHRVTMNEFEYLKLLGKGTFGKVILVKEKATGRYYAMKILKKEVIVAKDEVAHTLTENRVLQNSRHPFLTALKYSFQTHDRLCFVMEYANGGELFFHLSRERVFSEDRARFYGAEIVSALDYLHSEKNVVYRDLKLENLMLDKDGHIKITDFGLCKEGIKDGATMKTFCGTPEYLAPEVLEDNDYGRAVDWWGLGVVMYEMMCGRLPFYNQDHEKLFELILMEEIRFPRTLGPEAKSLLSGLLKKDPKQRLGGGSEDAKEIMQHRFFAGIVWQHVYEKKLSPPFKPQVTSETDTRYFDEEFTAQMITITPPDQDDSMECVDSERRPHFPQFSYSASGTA
Experiment [10] concerns the target T1, Calcium/calmodulin-dependent protein kinase type IV (Homo sapiens) (UniProt Q16566).
T1 sequence (whole entry): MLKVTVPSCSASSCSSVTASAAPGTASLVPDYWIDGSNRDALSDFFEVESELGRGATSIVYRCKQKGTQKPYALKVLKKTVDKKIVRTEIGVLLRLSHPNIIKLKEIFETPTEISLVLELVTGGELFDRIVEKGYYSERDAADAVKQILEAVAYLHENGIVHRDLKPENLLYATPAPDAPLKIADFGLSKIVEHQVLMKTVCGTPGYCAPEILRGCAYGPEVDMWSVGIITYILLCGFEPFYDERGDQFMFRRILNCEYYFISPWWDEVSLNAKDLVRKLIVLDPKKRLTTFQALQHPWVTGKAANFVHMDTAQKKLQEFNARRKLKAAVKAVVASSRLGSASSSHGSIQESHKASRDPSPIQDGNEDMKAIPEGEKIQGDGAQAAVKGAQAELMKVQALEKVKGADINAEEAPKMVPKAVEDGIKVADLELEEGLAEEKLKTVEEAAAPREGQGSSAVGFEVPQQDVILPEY
In words: Residual activity of CAMK4 at 10 uM by microplate scintillation counting.

For experiment [11], the target named is Cyclin-dependent kinase 2/cyclin A (Homo sapiens) (UniProt P24941+P20248+P78396). In words: Residual activity of CDK2/Cyclin A at 10 uM by microplate scintillation counting. The experiment is classed as protein-complex assay.
In experiment [12] the target is Ephrin type-A receptor 5 (Homo sapiens) (UniProt P54756). Put plainly: Residual activity of EPHA5 at 0.1 uM by microplate scintillation counting.
Sequence of Ephrin type-A receptor 5 (Homo sapiens) (P54756 whole entry): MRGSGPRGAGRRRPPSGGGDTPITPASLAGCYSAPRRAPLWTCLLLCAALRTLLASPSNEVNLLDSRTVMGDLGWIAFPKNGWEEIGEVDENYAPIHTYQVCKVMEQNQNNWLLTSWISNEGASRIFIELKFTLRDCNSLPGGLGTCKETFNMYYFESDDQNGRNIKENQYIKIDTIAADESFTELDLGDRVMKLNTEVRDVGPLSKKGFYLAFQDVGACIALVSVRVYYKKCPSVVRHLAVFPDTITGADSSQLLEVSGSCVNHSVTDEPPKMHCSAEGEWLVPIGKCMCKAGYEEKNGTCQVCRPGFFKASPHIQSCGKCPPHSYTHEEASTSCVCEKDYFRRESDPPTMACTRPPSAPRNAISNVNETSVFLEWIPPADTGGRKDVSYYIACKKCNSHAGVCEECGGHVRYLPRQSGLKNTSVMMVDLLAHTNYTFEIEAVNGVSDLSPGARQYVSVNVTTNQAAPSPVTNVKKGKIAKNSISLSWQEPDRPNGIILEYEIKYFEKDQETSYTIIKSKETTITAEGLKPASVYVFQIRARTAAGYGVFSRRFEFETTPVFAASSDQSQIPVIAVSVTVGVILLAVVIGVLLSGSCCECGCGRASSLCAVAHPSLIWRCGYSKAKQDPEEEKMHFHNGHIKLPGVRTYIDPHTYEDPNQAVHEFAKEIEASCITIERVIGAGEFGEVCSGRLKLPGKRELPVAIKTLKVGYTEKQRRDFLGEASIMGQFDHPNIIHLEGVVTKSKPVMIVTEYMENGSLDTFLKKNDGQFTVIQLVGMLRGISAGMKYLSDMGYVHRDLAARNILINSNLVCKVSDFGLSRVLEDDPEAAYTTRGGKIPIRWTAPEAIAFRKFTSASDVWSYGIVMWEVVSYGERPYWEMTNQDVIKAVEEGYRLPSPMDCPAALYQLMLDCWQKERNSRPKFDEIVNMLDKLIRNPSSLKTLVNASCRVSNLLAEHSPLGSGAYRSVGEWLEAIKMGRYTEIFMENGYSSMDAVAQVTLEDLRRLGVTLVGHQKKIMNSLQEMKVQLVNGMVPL
Experiment [13] has as its target MAP/microtubule affinity-regulating kinase 3 (Homo sapiens) (UniProt P27448). In words: Residual activity of MARK3 at 10 uM by microplate scintillation counting.
The target of experiment [14] is Mitogen-activated protein kinase 14 (Homo sapiens) (UniProt Q16539). In words: Residual activity of p38alpha at 10 uM by microplate scintillation counting.
Experiment [15] addresses Aurora kinase B (Homo sapiens, UniProt Q96GD4). In words: Residual activity of Aurora-B at 0.1 uM by microplate scintillation counting.
In experiment [16] the target is T2, Phosphorylase b kinase gamma catalytic chain, liver/testis isoform (Homo sapiens) (UniProt P15735).
T2 sequence (whole entry): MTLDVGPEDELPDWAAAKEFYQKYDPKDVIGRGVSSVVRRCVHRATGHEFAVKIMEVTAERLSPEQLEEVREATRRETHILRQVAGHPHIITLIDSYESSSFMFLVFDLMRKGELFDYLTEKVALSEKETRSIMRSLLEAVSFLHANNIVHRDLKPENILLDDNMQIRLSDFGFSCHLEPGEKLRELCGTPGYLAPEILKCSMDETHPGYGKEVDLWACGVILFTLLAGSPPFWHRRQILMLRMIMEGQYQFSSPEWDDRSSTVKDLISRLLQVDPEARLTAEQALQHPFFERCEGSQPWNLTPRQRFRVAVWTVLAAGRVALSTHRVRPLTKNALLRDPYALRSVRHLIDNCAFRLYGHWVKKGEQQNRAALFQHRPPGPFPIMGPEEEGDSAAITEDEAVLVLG
Put plainly: Residual activity of PHKG2 at 0.1 uM by microplate scintillation counting.

Experiment [17] has as its target Serine/threonine-protein kinase N1 (Homo sapiens) (UniProt Q16512). In words: Residual activity of PRK1 at 10 uM by microplate scintillation counting.
Experiment [18] relates to RAF proto-oncogene serine/threonine-protein kinase (Homo sapiens), P04049 [Y340D,Y341D]. In words: Residual activity of RAF1 Y340D/Y341D mutant at 0.1 uM by microplate scintillation counting.
Experiment [19] has as its target Ribosomal protein S6 kinase alpha-1 (Homo sapiens) (UniProt Q15418). Put plainly: Residual activity of RPS6KA1 at 0.1 uM by microplate scintillation counting.
The target in experiment [20] is Proto-oncogene tyrosine-protein kinase Src (Homo sapiens) (UniProt P12931). Put plainly: Residual activity of SRC at 0.1 uM by microplate scintillation counting.
In experiment [21] the target is BDNF/NT-3 growth factors receptor (Homo sapiens) (UniProt Q16620). Put plainly: Residual activity of TRK-B at 0.1 uM by microplate scintillation counting.
Sequence of BDNF/NT-3 growth factors receptor (Homo sapiens) (Q16620 32-822 limits assumed): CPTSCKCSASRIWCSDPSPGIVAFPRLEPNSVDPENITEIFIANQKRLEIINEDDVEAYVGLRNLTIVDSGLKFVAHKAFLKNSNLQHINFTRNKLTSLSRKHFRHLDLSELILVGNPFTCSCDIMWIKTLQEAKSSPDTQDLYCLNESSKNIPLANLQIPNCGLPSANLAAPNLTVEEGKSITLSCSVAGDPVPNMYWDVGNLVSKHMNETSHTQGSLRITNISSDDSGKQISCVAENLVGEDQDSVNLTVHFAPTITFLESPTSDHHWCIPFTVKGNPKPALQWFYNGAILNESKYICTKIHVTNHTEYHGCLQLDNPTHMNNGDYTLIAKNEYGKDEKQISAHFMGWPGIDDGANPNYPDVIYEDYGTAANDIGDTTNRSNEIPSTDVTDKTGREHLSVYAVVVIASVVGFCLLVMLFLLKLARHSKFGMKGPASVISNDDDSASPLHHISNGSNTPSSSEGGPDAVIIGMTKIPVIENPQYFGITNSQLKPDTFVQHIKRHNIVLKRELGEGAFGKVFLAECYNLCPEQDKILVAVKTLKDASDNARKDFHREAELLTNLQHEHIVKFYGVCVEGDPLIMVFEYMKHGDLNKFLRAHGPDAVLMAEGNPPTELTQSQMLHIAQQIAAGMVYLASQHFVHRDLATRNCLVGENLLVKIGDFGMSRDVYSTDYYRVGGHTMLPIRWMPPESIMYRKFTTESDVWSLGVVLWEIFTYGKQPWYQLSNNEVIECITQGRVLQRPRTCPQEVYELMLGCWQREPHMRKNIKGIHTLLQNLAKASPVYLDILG
For experiment [22], the target named is T3, Aurora kinase A (Homo sapiens, UniProt O14965).
T3 sequence (O14965 whole entry): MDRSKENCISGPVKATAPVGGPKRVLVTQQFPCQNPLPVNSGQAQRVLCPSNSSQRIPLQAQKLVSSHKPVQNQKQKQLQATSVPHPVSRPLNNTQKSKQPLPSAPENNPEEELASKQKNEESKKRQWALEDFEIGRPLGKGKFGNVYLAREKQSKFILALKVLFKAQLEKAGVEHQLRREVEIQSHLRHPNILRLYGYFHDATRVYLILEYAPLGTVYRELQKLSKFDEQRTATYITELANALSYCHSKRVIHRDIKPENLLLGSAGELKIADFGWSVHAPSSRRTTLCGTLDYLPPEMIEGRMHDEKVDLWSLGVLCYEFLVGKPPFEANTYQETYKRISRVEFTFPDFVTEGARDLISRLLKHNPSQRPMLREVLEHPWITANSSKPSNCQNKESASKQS
In words: Inhibition of Aurora-A by microplate scintillation counting. The essentials: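 Substrates: tetra(LRRWSLG) for Aurora A/B; poly(Ala,Glu,Lys,Tyr)6:2:5:1 for PDGFRβ; poly(Glu,Tyr)4:1 for TIE2 and VEGFR2. Stopped with 2% H3PO4.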

Sequence of Fibroblast growth factor receptor 3 (Homo sapiens) (P22607 23-806 limits assumed): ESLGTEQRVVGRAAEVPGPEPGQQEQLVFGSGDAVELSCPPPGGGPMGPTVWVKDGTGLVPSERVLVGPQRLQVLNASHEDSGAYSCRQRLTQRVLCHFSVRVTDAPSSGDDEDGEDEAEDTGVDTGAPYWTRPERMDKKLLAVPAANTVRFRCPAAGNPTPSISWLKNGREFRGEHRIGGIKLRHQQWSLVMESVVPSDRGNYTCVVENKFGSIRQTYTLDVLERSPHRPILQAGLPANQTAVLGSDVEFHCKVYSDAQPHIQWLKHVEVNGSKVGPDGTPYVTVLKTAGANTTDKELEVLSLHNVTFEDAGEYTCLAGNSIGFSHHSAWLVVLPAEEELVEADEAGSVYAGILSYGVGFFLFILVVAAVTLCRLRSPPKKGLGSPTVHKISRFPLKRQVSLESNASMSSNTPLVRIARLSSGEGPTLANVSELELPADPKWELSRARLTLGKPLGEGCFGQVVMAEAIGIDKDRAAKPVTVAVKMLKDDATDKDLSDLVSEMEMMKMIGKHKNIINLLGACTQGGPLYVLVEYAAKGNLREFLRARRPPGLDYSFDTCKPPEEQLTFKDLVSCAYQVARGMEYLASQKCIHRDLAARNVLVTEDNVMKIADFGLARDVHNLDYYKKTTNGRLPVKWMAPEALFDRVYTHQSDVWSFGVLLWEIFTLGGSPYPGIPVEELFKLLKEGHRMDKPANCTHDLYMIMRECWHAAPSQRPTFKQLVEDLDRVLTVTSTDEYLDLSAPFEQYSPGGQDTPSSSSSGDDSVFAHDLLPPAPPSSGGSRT
Sequence of Ribosomal protein S6 kinase alpha-1 (Homo sapiens) (Q15418 whole entry): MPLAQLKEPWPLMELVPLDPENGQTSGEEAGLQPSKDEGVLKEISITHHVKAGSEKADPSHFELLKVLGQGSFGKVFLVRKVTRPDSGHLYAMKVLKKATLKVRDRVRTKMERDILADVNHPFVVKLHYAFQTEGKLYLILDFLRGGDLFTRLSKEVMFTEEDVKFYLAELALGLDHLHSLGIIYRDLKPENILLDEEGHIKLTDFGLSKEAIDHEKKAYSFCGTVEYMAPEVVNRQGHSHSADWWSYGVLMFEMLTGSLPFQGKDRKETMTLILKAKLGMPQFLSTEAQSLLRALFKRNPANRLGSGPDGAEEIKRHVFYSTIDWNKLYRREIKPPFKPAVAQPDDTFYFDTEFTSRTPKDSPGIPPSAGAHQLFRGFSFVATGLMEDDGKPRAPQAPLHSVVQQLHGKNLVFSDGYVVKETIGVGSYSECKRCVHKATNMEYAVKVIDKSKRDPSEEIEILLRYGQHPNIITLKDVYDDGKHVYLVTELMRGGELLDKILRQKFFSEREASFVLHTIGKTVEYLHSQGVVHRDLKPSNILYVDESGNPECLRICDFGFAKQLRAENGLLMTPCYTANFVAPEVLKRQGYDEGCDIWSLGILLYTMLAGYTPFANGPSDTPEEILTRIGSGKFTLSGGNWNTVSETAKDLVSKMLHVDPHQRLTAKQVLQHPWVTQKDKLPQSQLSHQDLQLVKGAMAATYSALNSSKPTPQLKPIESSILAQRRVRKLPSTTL
Sequence of Serine/threonine-protein kinase PAK 4 (Homo sapiens) (O96013 whole entry, looked up): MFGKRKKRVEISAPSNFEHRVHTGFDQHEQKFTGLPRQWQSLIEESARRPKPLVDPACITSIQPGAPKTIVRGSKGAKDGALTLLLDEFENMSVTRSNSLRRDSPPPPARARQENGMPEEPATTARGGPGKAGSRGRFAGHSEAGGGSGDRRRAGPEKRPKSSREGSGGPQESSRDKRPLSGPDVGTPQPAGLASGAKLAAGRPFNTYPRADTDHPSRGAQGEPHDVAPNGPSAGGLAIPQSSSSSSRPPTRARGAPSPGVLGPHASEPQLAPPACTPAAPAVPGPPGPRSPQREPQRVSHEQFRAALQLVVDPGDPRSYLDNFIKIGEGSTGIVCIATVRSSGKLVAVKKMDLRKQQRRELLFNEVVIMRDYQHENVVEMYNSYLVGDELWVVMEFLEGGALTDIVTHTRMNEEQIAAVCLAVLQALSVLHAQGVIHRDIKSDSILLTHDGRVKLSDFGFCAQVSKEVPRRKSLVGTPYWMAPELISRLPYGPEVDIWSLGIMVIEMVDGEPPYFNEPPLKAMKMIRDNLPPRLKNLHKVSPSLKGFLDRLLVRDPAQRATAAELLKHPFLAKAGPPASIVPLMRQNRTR
Sequence of Glycogen synthase kinase-3 beta (Homo sapiens) (P49841 whole entry, looked up): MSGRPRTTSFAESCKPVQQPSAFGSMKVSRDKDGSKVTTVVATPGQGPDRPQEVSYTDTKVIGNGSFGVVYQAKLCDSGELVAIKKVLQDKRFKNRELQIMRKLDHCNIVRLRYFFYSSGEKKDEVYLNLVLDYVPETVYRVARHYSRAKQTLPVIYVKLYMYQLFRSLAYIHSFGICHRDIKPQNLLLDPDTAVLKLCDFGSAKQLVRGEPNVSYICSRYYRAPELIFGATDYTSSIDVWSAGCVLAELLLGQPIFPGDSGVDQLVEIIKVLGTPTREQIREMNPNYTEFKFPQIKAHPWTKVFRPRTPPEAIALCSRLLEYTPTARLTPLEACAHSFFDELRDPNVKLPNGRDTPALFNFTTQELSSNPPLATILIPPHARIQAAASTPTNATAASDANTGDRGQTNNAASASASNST

What is called IC50 is the point on the concentration scale where inhibition reaches its midpoint. Low readings indicate greater potency in that assay, high ones weaker potency in that assay. For the molecule `COc1cc2c(Oc3ccc(-c4nc5ccccc5s4)cc3F)ncnc2cc1OCCCN1CCN(C)CC1`, the residual activity in experiment [1] is 93%; in [2], 96%; in [3], 100%; in [4] it was 93%; in experiment [5], 99%; in experiment [6] it was 29%. Further, the residual activity stood at 41% in experiment [7]; 18% in experiment [8]; 100% in experiment [9]; 211% in [10]; 73% in experiment [11]; 97% in experiment [12]. The residual activity in experiment [13] worked out at 104%; in [14], 320%; in experiment [15], 45%; in experiment [16], 53%; in experiment [17], 91%; in experiment [18] it was 100%. Further, the residual activity in experiment [19] turned out to be 86%; in [20], 100%; in experiment [21], 94%. The molecule further displayed an IC50 in experiment [22] of 0.22 µM.
For `COc1cc2c(Oc3ccc(-c4nc5ccccc5s4)cc3)ncnc2cc1OCCCN1CCN(C)CC1`, the residual activity came to 84% in [1]; 94% in experiment [2]; 95% in experiment [3]; 74% in experiment [4]; 105% in experiment [5]; 25% in experiment [6]. For the same molecule, the residual activity in experiment [7] stood at 88%; in [8], 23%; in [9], 109%; in experiment [10], 227%; in experiment [11] it was 84%; in experiment [12] it was 81%. Moreover, the residual activity in experiment [13] was found to be 107%; in experiment [14], 327%; in experiment [15], 40%; in experiment [16] it was 86%; in [17] it was 83%; in [18], 114%. Moreover, the residual activity in experiment [19] is 81%; in [20], 100%; in experiment [21], 82%. The midpoint of inhibition in [22], the IC50, lay at 0.082 µM.
For the molecule `COc1cc2c(Oc3ccc(-c4nc5ccccc5s4)cc3)ncnc2cc1OCCCN1CCCC1`, the residual activity in experiment [1] was 91%; in experiment [2], 114%; in experiment [3], 104%; in experiment [4], 58%; in experiment [5], 112%; in experiment [6] it was 29%. Further, the residual activity worked out at 96% in experiment [7]; 18% in [8]; 97% in experiment [9]; 88% in experiment [10]; 79% in [11]; 103% in [12]. The residual activity in experiment [13] came to 108%; in [14], 325%; in experiment [15], 48%; in experiment [16], 83%; in experiment [17], 68%; in experiment [18], 95%. Further, the residual activity in experiment [19] is 79%; in experiment [20], 100%; in experiment [21] it was 97%. Further, the IC50 in experiment [22] was 0.17 µM.

The record behind these values is ChEMBL document CHEMBL1152560, “Substituted 2-arylbenzothiazoles as kinase inhibitors: hit-to-lead optimization” (Bioorg Med Chem, 2009).
